# Laboratory results published in the RNAGym collection of RNA variant scans (doi:10.1126/science.aae0568).
# Variants at the floor of the assay were thinned out.
# B1: tRNA (parent)
# chain: GUUCCGUUGGCGUAAUGGUAACGCGUCUCCCUCCUAAGGAGAAGACUGCGGGUUCGAGUCCCGUACGGAACG
# Variants of: B1
# Test: yeast fitness relative to wild type (ratio to wild type); higher = fitter; tRNA-Arg(CCU), competitive growth, 37 C, YPD
# Summary of the method: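 Variants of the tRNA-Arg(CCU) gene, chemically synthesised with a 3% per-site mutation rate at 69 sites, were placed at the native genomic locus in Saccharomyces cerevisiae. The pooled strains were competed in YPD at 37°C for 24 hours in six parallel replicates. Gene amplicons from the start population and from each end population were read by 100-nucleotide paired-end sequencing. Darwinian fitness relative to wild type came from changes in genotype frequencies; genotypes needed ≥ 100 starting reads, and estimates < 0.5 were set to 0.5.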
row,Variant,yeast fitness
1,C5U C60A C62G,≤ 0.5
2,C5U C55A C61G,≤ 0.5
3,C5U C29U C31U U54G A65U G67A,≤ 0.5
4,C5U C46G C62U,0.697
5,C5U G9A C31A A57C C66A A69U,≤ 0.5
6,C5U C29G C33U,≤ 0.5
7,C5U G6A C31G G50C U54C,≤ 0.5
8,C5U C27G U28G,≤ 0.5
9,C5U C31G C66U,0.736
10,C5U C30U A40U,0.567
11,C5U C29A A45C,0.669
12,C5U G6C A21C A42U C46U C66U,≤ 0.5
13,C5U C29A,0.569
14,C5U C29U,0.867
15,C5U C34A U64G,≤ 0.5
16,C5U C33G C49A A70C,≤ 0.5
17,C5U C49U G67C,0.608
18,C5U C55U G56C,0.746
19,C5U C34A U53A A57U A65U,≤ 0.5
20,C5U C46G C62U C66G,0.538
21,C5U C33U A45C C46G A69U,≤ 0.5

row,Variant,yeast fitness
1,C5U C33A G39C G51C C62U A69C,0.543
2,C5U C29G C49U A69U,≤ 0.5
3,C5U C29G C34G,0.542
4,C5U C34U C49G G52C C55U C62G,≤ 0.5
5,C5U C31G G68C,0.645
6,C5U C33U A69C,0.556
7,C5U C31G G56C,0.527
8,C5U C31G A40G A45G C46G G48A,≤ 0.5
9,C5U C33G C34G C46U,≤ 0.5
10,C5U C46U A57G A70C,≤ 0.5
11,C5U C33A A36C A37C A43G A69U,≤ 0.5
12,C5U C33G G38A C60A,0.542
13,C5U C33U A37C A42U U47C G52A U54C G67A,≤ 0.5
14,C5U G6A A15U C31U U32C G67C,≤ 0.5
15,C5U G6C A20U A45U,≤ 0.5
16,C5U C31G U32C A37C G50C A69C,≤ 0.5
17,C5U C31U G50A U54C C55G,≤ 0.5
18,C5U C30U G44C G67C,≤ 0.5
19,C5U G6C A14G,≤ 0.5
20,C5U C30A A42U,0.59
21,C5U C62G G63C A65U,≤ 0.5

row,Variant,yeast fitness
1,C5U C31G C33G,0.579
2,C5U C49U C66U,0.887
3,C5U C31G,0.918
4,C5U C66U,0.877
5,C5U G9A A20G,0.663
6,C5U C29U A69U,0.72
7,C5U C27U A37C,≤ 0.5
8,C5U C31A C34A A36G,≤ 0.5
9,C5U C30A G39A C66G,≤ 0.5
10,C5U C30U A45U,0.701
11,C5U C29A A57U A69C,≤ 0.5
12,C5U C31G C33G C34U G68A,0.671
13,C5U C55A A57C,≤ 0.5
14,C5U C46A C66U,0.663
15,C5U C29G G68A,≤ 0.5
16,C5U C31U C46U G51A,0.69
17,C5U C34A C55G,≤ 0.5
18,C5U C46G C49G,0.527
19,C5U C55G,0.676
20,C5U C34A C49A U59G,≤ 0.5
21,C5U C30G C31A G63C,≤ 0.5

row,Variant,yeast fitness
1,C5U C34U C49U U53C G67U,≤ 0.5
2,C5U C29G G44A A57U,≤ 0.5
3,C5U C34A G63A,≤ 0.5
4,C5U C30G A36U G51A G52A U64G,≤ 0.5
5,C5U C34G A45U U53G A57G,0.672
6,C5U C46U,1.07
7,C5U C46A,1
8,C5U C46G G68U,≤ 0.5
9,C5U C33A A36C A37C A43G,≤ 0.5
10,C5U G9A A43C,0.653
11,C5U C55A G68C,≤ 0.5
12,C5U C34A G39C G52A G58A,≤ 0.5
13,C5U C34A G44C C62U,0.723
14,C5U G9A C61U,0.732
15,C5U C60G,0.627
16,C5U C60A,0.585
17,C5U C55U G56C C62U,0.932
18,C5U C46U C55G U64A,0.638
19,C5U C27U G48A G67C,≤ 0.5
20,C5U C34A G50C,≤ 0.5
